Reference: ChEMBL document CHEMBL4177756, “Small Molecule Neuropilin-1 Antagonists Combine Antiangiogenic and Antitumor Activity with Immune Modulation through Reduction of Transforming Growth Factor Beta (TGFβ) Production in Regulatory T-Cells” (J Med Chem, 2018)

Tests used:
Neuropilin-1 = Neuropilin-1 (Homo sapiens, UniProt O14786); assay: Binding affinity to N-terminal His6-tagged recombinant human NRP1-b1 domain expressed in Escherichia coli Rosetta Gami 2 (DE3) pLysS cells by SPR method
Summary of the method: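 Human NRP1-b1 (residues 273–427, His6-tagged) was amine-coupled to a CM5 chip at high and low density; an unmodified spot served as reference. Runs were at 25 °C in PBS with 0.05% P20 and 3% DMSO. Compound was tested as 2-fold dilutions from 16 µM to 31 nM with 60 s injections. KD was taken from steady-state responses, DMSO-corrected; mean ± SD of the two surfaces.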

Mus musculus [1] = assay: Tmax in BALB/c mouse at 2 mg/kg, iv administered as bolus dose by LC-MS method; assay type: ADME, organism-based; conditions: in vivo
Summary of the method: (§1)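 Female BALB/c mice, 6–8 weeks old, received 2 mg/kg as a tail-vein bolus formulated in 7.5% DMSO. Blood was taken by cardiac puncture at 5, 15, 30, 60, 180 and 240 min. Plasma was separated by centrifugation, snap-frozen and assayed by LC-MS/MS with electrospray ionization.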

Mus musculus [2] = assay: Cmax in BALB/c mouse at 2 mg/kg, iv administered as bolus dose by LC-MS method; assay type: ADME, organism-based; set-up: dose 2 mg/kg, route intravenous; conditions: in vivo; summary of the method: as §1
Mus musculus [3] = assay: AUC (infinity) in BALB/c mouse at 2 mg/kg, iv administered as bolus dose by LC-MS method; assay type: ADME, organism-based; set-up: dose 2 mg/kg, route intravenous, time infinity; conditions: in vivo; summary of the method: as §1
Mus musculus [4] = assay: Volume of distribution in BALB/c mouse at 2 mg/kg, iv administered as bolus dose by LC-MS method; assay type: ADME, organism-based; conditions: in vivo; summary of the method: as §1
Mus musculus [5] = assay: Half life in BALB/c mouse at 2 mg/kg, iv administered as bolus dose by LC-MS method; assay type: ADME, organism-based; conditions: in vivo; summary of the method: as §1
in vivo = conditions: mouse, iv, 2.5 mg/kg

Sequence of Neuropilin-1 (O14786 whole entry, the tested form may be a part): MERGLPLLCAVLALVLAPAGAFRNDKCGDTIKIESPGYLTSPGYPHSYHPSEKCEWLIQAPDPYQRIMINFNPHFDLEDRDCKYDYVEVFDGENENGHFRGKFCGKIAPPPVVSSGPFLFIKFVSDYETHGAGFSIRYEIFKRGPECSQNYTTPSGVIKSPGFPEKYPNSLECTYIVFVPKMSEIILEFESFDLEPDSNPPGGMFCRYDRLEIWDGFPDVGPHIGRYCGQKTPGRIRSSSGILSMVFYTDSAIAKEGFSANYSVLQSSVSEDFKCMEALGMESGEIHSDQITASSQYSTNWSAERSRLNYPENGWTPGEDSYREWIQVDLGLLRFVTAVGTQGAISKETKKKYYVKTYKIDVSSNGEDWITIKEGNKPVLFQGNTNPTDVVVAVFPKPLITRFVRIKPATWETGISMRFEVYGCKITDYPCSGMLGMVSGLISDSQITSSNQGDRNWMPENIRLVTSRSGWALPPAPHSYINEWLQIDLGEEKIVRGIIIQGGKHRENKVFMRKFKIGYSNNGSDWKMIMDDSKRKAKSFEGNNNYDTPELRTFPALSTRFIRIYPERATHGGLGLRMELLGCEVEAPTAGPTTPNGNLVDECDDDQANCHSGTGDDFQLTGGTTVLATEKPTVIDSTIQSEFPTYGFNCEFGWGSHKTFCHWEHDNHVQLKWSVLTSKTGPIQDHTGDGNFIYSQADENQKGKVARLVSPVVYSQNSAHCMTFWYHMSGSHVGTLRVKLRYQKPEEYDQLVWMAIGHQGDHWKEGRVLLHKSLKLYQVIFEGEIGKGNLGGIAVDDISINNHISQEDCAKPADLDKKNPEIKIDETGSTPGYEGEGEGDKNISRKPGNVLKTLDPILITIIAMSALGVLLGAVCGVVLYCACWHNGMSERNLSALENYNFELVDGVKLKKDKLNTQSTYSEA

| Kd (Neuropilin-1) | SMILES | other results |
| --- | --- | --- |
| 2.05 µM | N=C(N)NCCC[C@H](NC(=O)c1sccc1NS(=O)(=O)c1cc(-c2ccccc2CN2CCC(C(N)=O)CC2)cc2c1OCC2)C(=O)O |  |
| 1.33 µM | CNC(=O)C1CCN(Cc2cccc(-c3cc4c(c(S(=O)(=O)Nc5ccsc5C(=O)N[C@@H](CCCNC(=N)N)C(=O)O)c3)OCC4)c2)CC1 |  |
| 4.52 µM | CN(C)Cc1cccc(-c2cc3c(c(S(=O)(=O)Nc4ccsc4C(=O)N[C@@H](CCCNC(=N)N)C(=O)O)c2)OCC3)c1 | Tmax (Mus musculus [1]): 4.8 min; Cmax (Mus musculus [2]): 1.9598 µg/mL; AUC (Mus musculus [3]): 0.56444 µg·h/mL; Vd (Mus musculus [4]): 1.05261 L/kg; t1/2 (Mus musculus [5]): 40.8 min |
| 3.02 µM | CNC(=O)C1CCN(Cc2ccccc2-c2cc3c(c(S(=O)(=O)Nc4ccsc4C(=O)N[C@@H](CCCNC(=N)N)C(=O)O)c2)OCC3)CC1 |  |
| 1.17 µM | N=C(N)NCCC[C@H](NC(=O)c1sccc1NS(=O)(=O)c1cc(-c2cccc(CN3CCCCC3)c2)cc2c1OCC2)C(=O)O |  |
| 1.5 µM | N=C(N)NCCC[C@H](NC(=O)c1sccc1NS(=O)(=O)c1cc(-c2ccccc2CN2CCC(N3CCOCC3)CC2)cc2c1OCC2)C(=O)O |  |
| 14.4 µM | N=C(N)NCCC[C@H](NC(=O)c1sccc1NS(=O)(=O)c1cc(-c2ccccc2)cc2c1OCC2)C(=O)O |  |
| 2.47 µM | N=C(N)NCCC[C@H](NC(=O)c1sccc1NS(=O)(=O)c1cc(-c2cccc3c2CNC3)cc2c1OCC2)C(=O)O |  |
|  | N=C(N)NCCC[C@H](NC(=O)c1sccc1NS(=O)(=O)c1cccc2nsnc12)C(=O)O | half-life (in vivo): 30 min |
| 3.76 µM | N=C(N)NCCC[C@H](NC(=O)c1sccc1NS(=O)(=O)c1cc(-c2cccc(CN3CCOCC3)c2)cc2c1OCC2)C(=O)O |  |
